Compounds with a hit are over-represented: about 1.2% of the library has one in this group of screens.
A3G deaminase: blocks human APOBEC3G single-stranded DNA deamination. Q9HC16. recombinant A3G, ssDNA deamination FAM/TAMRA fluorescence. inhibition, % at 20 µM. 330,000 tested, 0.28% active. AID 493012;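 active = inhibition of at least 40% at 20 µM, with no more than 30% in the related APOBEC3A deaminase screen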;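 also: plate controls were DMSO wells with A3G for no effect and wells lacking A3G enzyme for full effect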
FN deposit inh: fibronectin deposition inhibition. inhibition, % at 12.6 µM. 350,000 tested, 0.086% active. AH1F fibroblasts, Alexa488-fibronectin deposition fluorescence, overnight;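 active = mean inhibition across replicates of 30% or more, regardless of how many single replicates reach that level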;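 also: positive control wells lacked labelled fibronectin entirely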
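material = AH1F fibroblast monolayer depositing Alexa488-labelled fibronectin into matrix | amount = 10000 AH1F cells/well | buffer or medium = DMEM plus 2% serum, read in PBS | incubation = 1 h cell adhesion before compound, then overnight fibronectin incubation | detection = fluorescence at 485 nm excitation, 525 nm emission | evaluation = percent inhibition as loss of matrix-bound fibronectin fluorescence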
ABHD5-PLIN5 inh: ABHD5-PLIN5 protein interaction inhibition; AID 602281; inhibition, % at 4 µM; Split G. princeps luciferase complementation, luminescence, 4 h; 360,000 tested, 0.78% active;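 active = inhibition above the mean inhibition across every tested compound plus 3 SD, cut at about 22% in these data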;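 also: 0% = DMSO only wells and the 100% control is not disclosed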
Target sequence (Q00G26 whole entry, looked up): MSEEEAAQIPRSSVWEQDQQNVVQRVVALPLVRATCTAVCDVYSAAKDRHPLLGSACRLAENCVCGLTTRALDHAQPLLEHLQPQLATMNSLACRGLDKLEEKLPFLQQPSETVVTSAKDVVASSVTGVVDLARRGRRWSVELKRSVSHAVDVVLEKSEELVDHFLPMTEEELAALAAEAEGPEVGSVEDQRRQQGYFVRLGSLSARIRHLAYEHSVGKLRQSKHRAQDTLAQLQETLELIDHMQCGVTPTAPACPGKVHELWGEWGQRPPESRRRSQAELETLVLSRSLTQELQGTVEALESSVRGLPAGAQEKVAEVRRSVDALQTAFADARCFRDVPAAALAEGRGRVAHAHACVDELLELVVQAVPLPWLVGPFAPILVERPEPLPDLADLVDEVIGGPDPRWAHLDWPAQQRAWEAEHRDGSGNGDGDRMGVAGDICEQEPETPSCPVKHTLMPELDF
Target sequence (Q8WTS1 whole entry, looked up): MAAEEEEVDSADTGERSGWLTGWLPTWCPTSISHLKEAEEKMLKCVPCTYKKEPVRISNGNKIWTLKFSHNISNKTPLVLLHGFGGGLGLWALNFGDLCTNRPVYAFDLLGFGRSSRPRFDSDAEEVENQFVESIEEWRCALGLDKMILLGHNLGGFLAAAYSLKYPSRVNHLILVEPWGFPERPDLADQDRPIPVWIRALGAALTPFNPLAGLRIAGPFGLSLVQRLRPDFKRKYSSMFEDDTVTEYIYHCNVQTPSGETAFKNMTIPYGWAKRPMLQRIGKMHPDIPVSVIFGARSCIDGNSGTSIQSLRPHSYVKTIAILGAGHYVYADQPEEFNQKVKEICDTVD
A3A deaminase: human APOBEC3A DNA deaminase inhibition | P31941 | recombinant A3A, FAM/TAMRA ssDNA deamination fluorescence | inhibition, % at 20 µM | 330,000 tested, 0.41% active | AID 493011;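 active = at least 40% inhibition at 20 µM here, with at most 30% in a related deaminase screen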;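 also: plate controls were A3A with DMSO for no effect and wells lacking A3A enzyme for full effect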
APOBEC3G confirm: confirmation of human APOBEC3G DNA deaminase inhibitors. shares compounds with A3G deaminase. recombinant A3G ssDNA deaminase, UDG/FAM-TAMRA fluorescence. inhibition, % at 20 µM. 890 tested, 72% active;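 active = inhibition reaching a set limit in any replicate at 20 µM, the limit being 80% of the first screen's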
UDG A3G counter: inhibits E. coli UDG, flagging false APOBEC3G inhibitors | shares compounds with A3G deaminase | UDG counterscreen, FAM/TAMRA oligo fluorescence | inhibition, % at 20 µM | 710 tested, under 10 active;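 active = compounds giving 40% or more inhibition at 20 µM in any one of the three replicates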;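 also: plate controls were DMSO wells with UDG and oligo for no effect and DMSO wells lacking both for full effect; inhibitors lower the FAM signal released by uracil excision and alkaline cleavage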
Starred values were filed as active, the others as inactive; . = no result shown; + = active, no number; ! = not confirmed by another sample.

SMILES	A3G deaminase	FN deposit inh	ABHD5-PLIN5 inh	A3A deaminase	APOBEC3G confirm	UDG A3G counter
CC(=O)/C(=N/Nc1ccccc1C)N1CCOCC1	40.6*	3.7	0.7	-0.3	36.3*	0.4
CC(C)NC(=O)N(C)C[C@@H]1OCCCC[C@H](C)Oc2ccc(NS(=O)(=O)c3cn(C)cn3)cc2C(=O)N([C@H](C)CO)C[C@@H]1C	.	-0.8	.	.	.	.
COCCCC/C(=N\OCCN)c1ccc(C(F)(F)F)cc1	81.0*!	-10.9	4.1	0.3	-5.8	-0.1
Cc1cccc(NC(=O)NNS(=O)(=O)c2ccc(F)cc2)c1	2.6	0.9	4.5	2.3	.	.
CCC(=O)N1CC2(C1)CN(C(=O)c1cnccn1)[C@@H](CO)c1c2c2ccc(OC)cc2n1C	.	-0.4	.	.	.	.
COc1ccccc1-c1n[nH]c(=S)n1-c1ccccc1	40.2*	.	-9.5	0.7	68.6*	-2.9
C[C@@H]1CN([C@H](C)CO)C(=O)Cc2cc(NC(=O)Nc3ccc4c(c3)OCO4)ccc2O[C@H]1CN(C)C(=O)Nc1cccc2ccccc12	.	-1.4	.	.	.	.
C[C@@H]1CN([C@@H](C)CO)S(=O)(=O)c2ccc(Br)cc2O[C@H]1CN(C)C(=O)c1cnccn1	.	-9.9	.	.	.	.
C[C@H](NC(N)=O)C(=O)Nc1ccc(N2CCOCC2)c(S(=O)(=O)Nc2ccc(Cl)cc2)c1	46.4*	-2.5	3.9	-1.9	30.4*	3.3
Cc1ccc(S(=O)(=O)NNc2ccccc2)cc1	67.6*	.	-1.4	4.2	65.7*	.
O=C(O)c1ccccc1C(=O)Nc1ccccc1	-5.9	4.3	-8.0	-2.3	.	.
Cc1cc(Cl)ccc1N=c1ssnc1Cl	61.4*	.	-3.4	2.2	62.4*	-4.1
COc1ccc(C(=O)CC(=O)c2ccc(C(C)(C)C)cc2)cc1	.	5.4	-2.1	.	.	.
C=CCCC(=O)Nc1ccc(Br)cn1	55.1*	15.3	2.1	0.4	13.3	.
CC1Sc2ccc(C(=O)NCc3ccccn3)cc2NC1=O (configuration not stated)	54.6*	10.7	2.5	2.7	32.9*	-2.8
O=C(Nc1ccc(N2CCOCC2)c(S(=O)(=O)Nc2ccc(Cl)cc2)c1)c1cnccn1	46.4*	-1.6	-2.0	0.0	60.4*	-3.1
COC(=O)C1=C(C(=O)OC)SC2(S1)C(C(=O)OC)=C(C(=O)OC)SC1=C2c2cc(C)ccc2NC1(C)C	44.7*	.	-37.7	1.1	40.1*	-2.6
CCOc1ccccc1N1C(=O)CC(Sc2n[nH]c(-c3ccccc3)n2)C1=O (configuration not stated)	58.2*	-19.4	10.0	-1.6	66.2*	0.1
C[C@H](O)[C@H](O)[C@H]1CNc2nc(N)[nH]c(=O)c2N1	40.8*	1.3	-13.8	2.1	34.1*	.
CCOc1ccc2nc(NC(=S)N(C)C)sc2c1	46.7*	-1.3	0.6	-1.8	54.6*	-0.9
COc1cc(OC)c2ccc(=O)oc2c1C(CC(=O)N1CCCC1)c1ccc(N(C)C)cc1 (configuration not stated)	-13.2	-7.8	-3.7	-8.0	.	.
C/C(=N\NC(=O)c1cccc(N/N=C(\C)c2cc(O)ccc2O)c1)c1cc(O)ccc1O	44.7*	-9.2	4.5	-1.0	11.9	3.7
O=c1c2cc([N+](=O)[O-])ccc2sn1-c1ccccc1	.	.	-10.2	.	.	.
CO[C@H]1CN(C)C(=O)c2ccc(NC(C)=O)cc2OC[C@H](C)N(Cc2cncnc2)C[C@@H]1C	.	-0.8	.	.	.	.
O=C(N/N=C/c1cccc(OC2CSC2)c1)c1ccccc1O	73.3*	.	-5.1	-3.6	-8.0	-4.3
SMILES	A3G deaminase	FN deposit inh	ABHD5-PLIN5 inh	A3A deaminase	APOBEC3G confirm	UDG A3G counter
FC(F)(F)c1cc(-c2ccco2)nc(NCc2cccnc2)n1	-1.6	7.2	3.4	-1.7	.	.
O=C(/C=C/c1ccc(F)cc1)c1cc(Br)ccc1O	-0.1	-2.1	-4.9	0.2	.	.
Cc1ccc(N=c2ssnc2Cl)cc1	73.3*	-6.5	8.6	4.7	75.3*	-3.3
Nc1c(S(=O)(=O)c2ccccc2)c2nc3ccccc3nc2n1Cc1ccco1	-6.2	-2.2	16.5	-3.2	.	.
COc1ccc2c3c(n(C)c2c1)[C@H](CO)N(CC1CC1)CC31CN(S(=O)(=O)c2cn(C)cn2)C1	.	1.0	.	.	.	.
Clc1ccccc1OCc1nnc(-c2ccccc2Br)o1	-8.7	.	-3.4	-2.7	.	.
O=C(C[C@H]1CC[C@H](NS(=O)(=O)c2cccc(F)c2)[C@@H](CO)O1)N1CCCCC1	.	-1.4	.	.	.	.
C=C(C)C(=O)Nc1ccc2c(c1)OCCOCCOCCO2	78.1*	-1.4	5.1	19.9	85.5*	.
Cc1ccc(C(=O)NNC(=O)CSc2nnc3c(n2)[nH]c2ccc(F)cc23)cc1	56.5*	-0.7	8.5	17.6	64.3*	0.2
C[C@]12c3[nH]c4cc(-c5ccco5)ccc4c3CCN1C(=O)[C@@H](CC(=O)NCc1cccc(C(F)(F)F)c1)C[C@@H]2C(=O)N1CCOCC1	-0.8	-1.0	12.1	-0.8	.	.
Cc1cc(-c2n[nH]c(=S)n2/N=C/c2ccc(C)o2)n[nH]1	40.4*	-6.1	-1.7	-4.7	84.0*	-5.0
CC(=O)Nc1ccc(S(=O)(=O)NNc2cccc(C)c2)cc1	60.9*	4.5	-16.1	3.0	61.7*	-2.8
CCOC(=O)c1c(NC(=O)CCCC(=O)O)sc2c1CCC2	-1.3	-3.5	2.0	-0.3	.	.
CCn1c(=Nc2ccc(N3CCOCC3)cc2)ccc2ccccc21	-3.6	.	0.9	-3.0	.	.
C[C@@H]1CN(C)C(=O)c2cccnc2O[C@@H]1CN(C)C	.	-20.7	.	.	.	.
CC(=O)Nc1ccc(NC2=CC(=O)c3ccccc3C2=O)cc1	8.0	3.7	-2.9	6.3	.	.
CCOC(=O)c1sc(=S)n(C)c1NC(=O)c1ccc(OC)cc1	53.2*	3.1	0.0	-0.2	59.1*	-6.1
S=c1[nH]c2cc(Br)cnc2[nH]1	56.0*	-6.4	-8.8	0.9	68.2*	-3.9
CC1(C)CC(=O)C2=C(C1)c1c(ccc3ccccc13)NC2c1ccc(C(=O)O)cc1 (configuration not stated)	-9.3	-2.9	1.4	-4.0	.	.
c1ccc(-c2nn3c(Cn4cnc5ccccc54)nnc3s2)cc1	48.9*	.	-1.8	10.5	43.5*	3.4
N#Cc1c(N)sc(=S)c2c1CCCC2	47.4*	.	-12.3	23.7	25.4	.
S=c1[nH]ncn1/N=C/c1ccc(Br)cc1	44.2*	.	0.9	-5.0	99.6*	-0.5
COc1ccc(N2C(=O)CC(Sc3ncn[nH]3)C2=O)c(OC)c1 (configuration not stated)	45.5*	.	13.9	-4.9	+	-2.5
CCc1ccc(/C=C/C(=O)c2ccc(N3CCOCC3)cc2)cc1	-6.3	-2.0	6.4	-3.5	.	.
COc1ccc(S(=O)(=O)N(C)C[C@@H]2OCc3cn(nn3)CCCC(=O)N([C@H](C)CO)C[C@@H]2C)cc1	.	2.6	.	.	.	.
Brc1cnc2nc[nH]c2c1	-1.6	6.0	3.6	2.5	.	.

High-throughput results: PubChem, several laboratories
